Calls of active or inactive are those of the source. The rule behind the calls is not given here.
Assays:
[1] = Inhibition of TEM1 (unknown origin) expressed in Escherichia coli BL21 DE3 assessed as K2/Ki ratio using nitrocefin as substrate by spectrophotometry
Procedure, shortened: (§1)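 His-tagged enzymes expressed in E. coli BL21(DE3) (IPTG 0.5 mM, 16°C, 18 h), purified by Ni-NTA and size exclusion in 25 mM Tris-HCl pH 7.5, 300 mM NaCl. Carbamoylation k2/Ki from progress curves, reporter nitrocefin 100 μM, 20°C, 100 mM MES pH 6.4; inhibitor up to 100 μM; ≥6 curves, ≥2 independent experiments.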

Escherichia coli [2] = experiment: Antibacterial activity against Escherichia coli Top10 assessed as cefamandole MIC by CLSI protocol based method (reference value: 2 ug/ml); assay type: functional
Procedure, shortened: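 Broth microdilution in cation-adjusted Mueller-Hinton broth following CLSI. Strain carries a β-lactamase gene cloned in pTRC-99k (kanamycin marker); preculture in BHI with IPTG (500 μM) and kanamycin (50 μg/ml); IPTG (500 μM) also in plates to induce enzyme. β-Lactam MIC read with or without inhibitor at fixed 15 μM (4 μg/ml for avibactam; clavulanate 4 μg/ml). Median of five biological repeats from two independent experiments.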

Escherichia coli [3] = experiment: Antibacterial activity against Escherichia coli Top10 harboring TEM1 assessed as cefamandole MIC by CLSI protocol based method (reference value: 2048 ug/ml); assay type: functional
[4] = Inhibition of KPC-2 (unknown origin) expressed in Escherichia coli BL21 DE3 assessed as K2/Ki ratio using nitrocefin as substrate by spectrophotometry; procedure, shortened: as §1
Escherichia coli [5] = experiment: Antibacterial activity against Escherichia coli Top10 without harboring KPC-2 assessed as aztreonam MIC by CLSI protocol based method (reference value: 0.5 ug/ml); assay type: functional
Escherichia coli [6] = experiment: Antibacterial activity against Escherichia coli Top10 harboring KPC-2 assessed as aztreonam MIC by CLSI protocol based method (reference value: 2048 ug/ml); assay type: functional
Enterobacter cloacae [7] = experiment: Inhibition of Enterobacter cloacae CTX-M-15 expressed in Escherichia coli BL21 DE3 assessed as K2/Ki ratio using nitrocefin as substrate by spectrophotometry; procedure, shortened: as §1
Escherichia coli [8] = experiment: Antibacterial activity against Escherichia coli Top10 without harboring CTX-M-15 assessed as amoxicillin MIC by CLSI protocol based method (reference value: 8 ug/ml); assay type: functional
Escherichia coli [9] = experiment: Antibacterial activity against Escherichia coli Top10 harboring CTX-M-15 assessed as amoxicillin MIC by CLSI protocol based method (reference value: 2048 ug/ml); assay type: functional
Enterobacter cloacae [10] = experiment: Inhibition of Enterobacter cloacae AmpC expressed in Escherichia coli BL21 DE3 assessed as K2/Ki ratio using nitrocefin as substrate by spectrophotometry; procedure, shortened: as §1
Escherichia coli [11] = experiment: Antibacterial activity against Escherichia coli Top10 without harboring AmpC assessed as cefotaxime MIC by CLSI protocol based method (reference value: 0.125 ug/ml); assay type: functional
Escherichia coli [12] = experiment: Antibacterial activity against Escherichia coli Top10 harboring AmpC assessed as cefotaxime MIC by CLSI protocol based method (reference value: 256 ug/ml); assay type: functional
[13] = Inhibition of OXA-48 expressed in Escherichia coli BL21 DE3 assessed as K2/Ki ratio using CENTA as substrate by spectrophotometry
Procedure, shortened: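 OXA-48 expressed in E. coli BL21(DE3) (IPTG 0.5 mM, 16°C, 18 h), purified by Ni-NTA and size exclusion. Carbamoylation k2/Ki by spectrophotometric progress curves with CENTA 100 μM as reporter, 20°C, 100 mM MES pH 6.4; inhibitor up to 100 μM; ≥6 curves from ≥2 independent experiments.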

Escherichia coli [14] = experiment: Antibacterial activity against Escherichia coli Top10 without harboring OXA-48 assessed as ertapenem MIC by CLSI protocol based method (reference value: < 0.03 ug/ml); assay type: functional
Escherichia coli [15] = experiment: Antibacterial activity against Escherichia coli Top10 harboring OXA-48 assessed as ertapenem MIC by CLSI protocol based method (reference value: 8 ug/ml); assay type: functional

Structure (SMILES): C[Si](C)(C)c1cn(C[C@@H]2CC[C@@H]3CN2C(=O)N3OS(=O)(=O)[O-])nn1.[Na+]
- Ratio [1]: 370 M⁻¹ s⁻¹
- MIC (Escherichia coli [2]): 2 µg/mL
- MIC (Escherichia coli [3]): 64 µg/mL
- Ratio [4]: 97 M⁻¹ s⁻¹
- MIC (Escherichia coli [5]): 0.5 µg/mL
- MIC (Escherichia coli [6]): 512 µg/mL
- Ratio (Enterobacter cloacae [7]): 400 M⁻¹ s⁻¹
- MIC (Escherichia coli [8]): 8 µg/mL
- MIC (Escherichia coli [9]): 1020 µg/mL
- Ratio (Enterobacter cloacae [10]): 24 M⁻¹ s⁻¹
- MIC (Escherichia coli [11]): 0.125 µg/mL
- MIC (Escherichia coli [12]): 64 µg/mL
- Ratio [13]: inactive
- MIC (Escherichia coli [14]): < 0.03 µg/mL
- MIC (Escherichia coli [15]): 16 µg/mL

Structure (SMILES): NCCC(=O)Nc1ccc(-c2cn(C[C@@H]3CC[C@@H]4CN3C(=O)N4OS(=O)(=O)O)nn2)cc1.O=C(O)C(F)(F)F
- Ratio [1]: 940 M⁻¹ s⁻¹
- MIC (Escherichia coli [2]): 2 µg/mL
- MIC (Escherichia coli [3]): 32 µg/mL
- Ratio [4]: 180 M⁻¹ s⁻¹
- MIC (Escherichia coli [5]): 0.25 µg/mL
- MIC (Escherichia coli [6]): 64 µg/mL
- Ratio (Enterobacter cloacae [7]): 150 M⁻¹ s⁻¹
- MIC (Escherichia coli [8]): 4 µg/mL
- MIC (Escherichia coli [9]): 128 µg/mL
- Ratio (Enterobacter cloacae [10]): 28 M⁻¹ s⁻¹
- MIC (Escherichia coli [11]): 0.25 µg/mL
- MIC (Escherichia coli [12]): 64 µg/mL
- Ratio [13]: inactive
- MIC (Escherichia coli [14]): < 0.03 µg/mL
- MIC (Escherichia coli [15]): 4 µg/mL

Structure (SMILES): COCc1cn(C[C@@H]2CC[C@@H]3CN2C(=O)N3OS(=O)(=O)[O-])nn1.[Na+]
- Ratio [1]: 830 M⁻¹ s⁻¹
- MIC (Escherichia coli [2]): 2 µg/mL
- MIC (Escherichia coli [3]): 16 µg/mL
- Ratio [4]: 18 M⁻¹ s⁻¹
- MIC (Escherichia coli [5]): 0.5 µg/mL
- MIC (Escherichia coli [6]): 512 µg/mL
- Ratio (Enterobacter cloacae [7]): 120 M⁻¹ s⁻¹
- MIC (Escherichia coli [8]): 8 µg/mL
- MIC (Escherichia coli [9]): 256 µg/mL
- Ratio (Enterobacter cloacae [10]): 15 M⁻¹ s⁻¹
- MIC (Escherichia coli [11]): 0.125 µg/mL
- MIC (Escherichia coli [12]): 128 µg/mL
- Ratio [13]: inactive
- MIC (Escherichia coli [14]): < 0.03 µg/mL
- MIC (Escherichia coli [15]): 16 µg/mL

Structure (SMILES): O=C1N2C[C@@H](CC[C@H]2Cn2cc(CN3CCOCC3)nn2)N1OS(=O)(=O)[O-].[Na+]
- Ratio [1]: 1200 M⁻¹ s⁻¹
- MIC (Escherichia coli [2]): 2 µg/mL
- MIC (Escherichia coli [3]): 8 µg/mL
- Ratio [4]: 190 M⁻¹ s⁻¹
- MIC (Escherichia coli [5]): 0.25 µg/mL
- MIC (Escherichia coli [6]): 32 µg/mL
- Ratio (Enterobacter cloacae [7]): 100 M⁻¹ s⁻¹
- MIC (Escherichia coli [8]): 8 µg/mL
- MIC (Escherichia coli [9]): 64 µg/mL
- Ratio (Enterobacter cloacae [10]): 31 M⁻¹ s⁻¹
- MIC (Escherichia coli [11]): 0.125 µg/mL
- MIC (Escherichia coli [12]): 128 µg/mL
- Ratio [13]: inactive
- MIC (Escherichia coli [14]): < 0.03 µg/mL
- MIC (Escherichia coli [15]): 8 µg/mL

Structure (SMILES): CN(C)Cc1cn(C[C@@H]2CC[C@@H]3CN2C(=O)N3OS(=O)(=O)[O-])nn1.[Na+]
- Ratio [1]: 780 M⁻¹ s⁻¹
- MIC (Escherichia coli [2]): 2 µg/mL
- MIC (Escherichia coli [3]): 32 µg/mL
- Ratio [4]: 120 M⁻¹ s⁻¹
- MIC (Escherichia coli [5]): 0.5 µg/mL
- MIC (Escherichia coli [6]): 64 µg/mL
- Ratio (Enterobacter cloacae [7]): 29 M⁻¹ s⁻¹
- MIC (Escherichia coli [8]): 4 µg/mL
- MIC (Escherichia coli [9]): 256 µg/mL
- Ratio (Enterobacter cloacae [10]): 20 M⁻¹ s⁻¹
- MIC (Escherichia coli [11]): 0.125 µg/mL
- MIC (Escherichia coli [12]): 64 µg/mL
- Ratio [13]: inactive
- MIC (Escherichia coli [14]): < 0.03 µg/mL
- MIC (Escherichia coli [15]): 8 µg/mL

Structure (SMILES): O=C1N2C[C@@H](CC[C@H]2Cn2nccn2)N1OS(=O)(=O)[O-].[Na+]
- Ratio [1]: 2600 M⁻¹ s⁻¹
- MIC (Escherichia coli [2]): 2 µg/mL
- MIC (Escherichia coli [3]): 16 µg/mL
- Ratio [4]: 350 M⁻¹ s⁻¹
- MIC (Escherichia coli [5]): 0.5 µg/mL
- MIC (Escherichia coli [6]): 512 µg/mL
- Ratio (Enterobacter cloacae [7]): 120 M⁻¹ s⁻¹
- MIC (Escherichia coli [8]): 4 µg/mL
- MIC (Escherichia coli [9]): 512 µg/mL
- Ratio (Enterobacter cloacae [10]): 200 M⁻¹ s⁻¹
- MIC (Escherichia coli [11]): 0.125 µg/mL
- MIC (Escherichia coli [12]): 32 µg/mL
- Ratio [13]: 150 M⁻¹ s⁻¹
- MIC (Escherichia coli [14]): < 0.03 µg/mL
- MIC (Escherichia coli [15]): 8 µg/mL

Structure (SMILES): O=C([O-])[C@H]1/C(=C/CO)O[C@@H]2CC(=O)N21.[Na+] [CLAVULANIC ACID (SODIUM)]
- MIC (Escherichia coli [2]): 2 µg/mL
- MIC (Escherichia coli [3]): 2 µg/mL
- MIC (Escherichia coli [5]): 0.5 µg/mL
- MIC (Escherichia coli [6]): 512 µg/mL
- MIC (Escherichia coli [8]): 8 µg/mL
- MIC (Escherichia coli [9]): 2 µg/mL
- MIC (Escherichia coli [11]): 0.0625 µg/mL
- MIC (Escherichia coli [12]): 128 µg/mL
- MIC (Escherichia coli [14]): < 0.03 µg/mL
- MIC (Escherichia coli [15]): 8 µg/mL

Structure (SMILES): O=C(O)CCc1cn(C[C@@H]2CC[C@@H]3CN2C(=O)N3OS(=O)(=O)[O-])nn1.[Na+]
- Ratio [1]: 720 M⁻¹ s⁻¹
- MIC (Escherichia coli [2]): 2 µg/mL
- MIC (Escherichia coli [3]): 32 µg/mL
- Ratio [4]: 70 M⁻¹ s⁻¹
- MIC (Escherichia coli [5]): 0.25 µg/mL
- MIC (Escherichia coli [6]): 256 µg/mL
- Ratio (Enterobacter cloacae [7]): 110 M⁻¹ s⁻¹
- MIC (Escherichia coli [8]): 2 µg/mL
- Ratio (Enterobacter cloacae [10]): 99 M⁻¹ s⁻¹
- MIC (Escherichia coli [11]): 0.25 µg/mL
- MIC (Escherichia coli [12]): 64 µg/mL
- Ratio [13]: inactive
- MIC (Escherichia coli [14]): < 0.03 µg/mL
- MIC (Escherichia coli [15]): 8 µg/mL

From ChEMBL document CHEMBL4342503, “Diazabicyclooctane Functionalization for Inhibition of β-Lactamases from Enterobacteria” (2020)
